Our source for the IC50 and ILS values is ChEMBL document CHEMBL3243987 (J Med Chem, 1979).

One test deals with Lacticaseibacillus casei. Kind of test: Antimicrobial activity against folate-dependent Lactobacillus casei ATCC 7469 assessed as growth inhibition. The format is functional, organism-based.
For a further test, the system named is CCRF-CEM. Nature of the test: Antitumor activity against human CCRF-CEM assessed as growth inhibition. The test is classed as functional. Particulars: read-out: ID50 (the source's name).
Another test has as its target Dihydrofolate reductase (Lactobacillus casei, UniProt P00381). Nature of the test: Inhibition of Lactobacillus casei ATCC 7469 dihydrofolate reductase. Further details: species or system Lacticaseibacillus casei.
The next test concerns the target T1, Thymidylate synthase (Lactobacillus casei, UniProt P00469).
T1 sequence (P00469 whole entry): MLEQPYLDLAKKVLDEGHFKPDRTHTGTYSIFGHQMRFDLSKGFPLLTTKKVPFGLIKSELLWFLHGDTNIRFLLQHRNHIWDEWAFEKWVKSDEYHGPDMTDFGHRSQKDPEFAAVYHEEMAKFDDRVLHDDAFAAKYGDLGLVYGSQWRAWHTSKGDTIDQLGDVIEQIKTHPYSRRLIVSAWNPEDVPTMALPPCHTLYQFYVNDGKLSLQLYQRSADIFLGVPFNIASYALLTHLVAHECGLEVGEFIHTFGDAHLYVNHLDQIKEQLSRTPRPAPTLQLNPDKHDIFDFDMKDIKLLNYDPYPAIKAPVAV
Nature of the test: Inhibition of Lactobacillus casei ATCC 7469 thymidylate synthase. Further details: species or system Lacticaseibacillus casei.

Test [1] concerns L1210. Nature of the test: Antitumor activity against mouse L1210 cells allografted in BDF/1 hybrid mouse assessed as increase in life span at 400 mg/kg, ip first dose treated 24 hrs after tumor implantation and on day 4 and 7. The format is functional. Particulars: route intraperitoneal. Summed up: (§1)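 Male BDF/1 hybrid mice were inoculated ip with 10⁵ L-1210 leukemia cells and then given three doses (mg/kg × 3). The read-out was percent increase in life span (% ILS) compared with untreated control animals, reported at the optimal dose.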

In test [2] the test system is L1210. Nature of the test: Antitumor activity against mouse L1210 cells allografted in BDF/1 hybrid mouse assessed as increase in life span at 200 mg/kg, ip first dose treated 24 hrs after tumor implantation and on day 4 and 7. The format is functional. Particulars: route intraperitoneal. Summed up: as §1
In test [3] the test system is L1210. Kind of test: Antitumor activity against mouse L1210 cells allografted in BDF/1 hybrid mouse assessed as increase in life span at 50 to 200 mg/kg, ip first dose treated 24 hrs after tumor implantation and on day 4 and 7. The test is classed as functional. Particulars: dose mg/kg 50-200; route intraperitoneal. Put shortly: as §1
Test [4] has as its system L1210. Kind of test: Antitumor activity against mouse L1210 cells allografted in BDF/1 hybrid mouse assessed as increase in life span at 30 mg/kg, ip first dose treated 24 hrs after tumor implantation and on day 4 and 7. The test is classed as functional. Particulars: route intraperitoneal. Summed up:
as §1

pIC50: −log10 of the molar value. Converted amounts (≈) assume the structure as drawn.

Chain of Dihydrofolate reductase (P00381 whole entry): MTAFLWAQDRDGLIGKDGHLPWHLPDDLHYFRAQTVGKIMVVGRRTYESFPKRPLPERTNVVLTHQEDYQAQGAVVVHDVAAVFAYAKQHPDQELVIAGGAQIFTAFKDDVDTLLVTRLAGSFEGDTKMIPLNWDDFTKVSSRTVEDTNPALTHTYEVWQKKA

In general, pIC50 refers to −log10 of the IC50, conventionally taken in molar units. Low readings indicate a high IC50, high ones a low IC50. As for `COC(=O)C[C@H](NC(=O)Nc1ccc(N(C)Cc2cnc3nc(N)nc(N)c3n2)cc1)C(=O)OC`, the IC50 in the test with Lacticaseibacillus casei was determined as 0.006 mg/L (≈ 0.0124 µM); in the test on CCRF-CEM, 3.9 mg/L (≈ 8.07 µM). On Dihydrofolate reductase, this compound showed a pIC50 of 6.22.

`COC(=O)CC[C@H](NC(=O)Nc1ccc(N(C)Cc2cnc3nc(N)nc(N)c3n2)cc1)C(=O)OC`: the IC50 in the test on Lacticaseibacillus casei is 0.006 mg/L (≈ 0.0121 µM); with CCRF-CEM, 3.5 mg/L (≈ 7.03 µM). At Dihydrofolate reductase, the pIC50 is 6.52.

As usually defined, the ILS is how much longer treated animals lived than controls. Take `CN(Cc1cnc2nc(N)nc(N)c2n1)c1ccc(NC(=O)NC(CC(=O)O)C(=O)O)cc1` (racemic): the IC50 was 0.15 mg/L (≈ 0.329 µM) in the test on Lacticaseibacillus casei and 3.2 mg/L (≈ 7.03 µM) in the test with CCRF-CEM. For the same compound, the pIC50 against Thymidylate synthase was 3.72; on Dihydrofolate reductase, 7.30. For the same compound, the ILS at 400 mg/kg in the test on L1210 [1] is 22%.

On to `CN(Cc1cnc2nc(N)nc(N)c2n1)c1ccc(NC(=O)NC(CCC(=O)O)C(=O)O)cc1` (racemic), for which the IC50 came out at 0.008 mg/L (≈ 0.017 µM) in the test with Lacticaseibacillus casei and 0.4 mg/L (≈ 0.852 µM) in the test on CCRF-CEM. The ILS at 200 mg/kg in the test with L1210 [2] was determined as 55%. Also, the pIC50 was 3.60 against Thymidylate synthase and 7.10 at Dihydrofolate reductase.

`COC(=O)CCC1NC(=O)N(c2ccc(N(C)Cc3cnc4nc(N)nc(N)c4n3)cc2)C1=O` (racemic): the ILS in the test on L1210 [3] amounted to 0%. Besides, the IC50 turned out to be 0.104 mg/L (≈ 0.223 µM) with Lacticaseibacillus casei and 6.7 mg/L (≈ 14.4 µM) with CCRF-CEM. In addition, the pIC50 on Dihydrofolate reductase was 5.40.

As for `CN(Cc1cnc2nc(N)nc(N)c2n1)c1ccc(C(=O)N[C@@H](CCC(=O)O)C(=O)O)cc1` [METHOTREXATE], the ILS at 30 mg/kg in the test with L1210 [4] came to 88%. Further, the IC50 with CCRF-CEM turned out to be 0.02 mg/L (≈ 0.044 µM).
